For assay [1], the target named is T1, Kappa-type opioid receptor (Homo sapiens, UniProt P41145). Put plainly: Displacement of [3H]U69,593 from human kappa opioid receptor expressed in CHO cell membranes incubated for 60 mins by liquid scintillation counting. Background: Loss of bound radioactivity is the signal in a displacement assay; it reports binding, not function.
In assay [2] the target is Delta-type opioid receptor (Homo sapiens, UniProt P41143). Put plainly: Displacement of [3H]pCl-DPDPE from human delta opioid receptor expressed in CHO cell membranes incubated for 60 mins by liquid scintillation counting.
Chain of Delta-type opioid receptor (P41143 whole entry): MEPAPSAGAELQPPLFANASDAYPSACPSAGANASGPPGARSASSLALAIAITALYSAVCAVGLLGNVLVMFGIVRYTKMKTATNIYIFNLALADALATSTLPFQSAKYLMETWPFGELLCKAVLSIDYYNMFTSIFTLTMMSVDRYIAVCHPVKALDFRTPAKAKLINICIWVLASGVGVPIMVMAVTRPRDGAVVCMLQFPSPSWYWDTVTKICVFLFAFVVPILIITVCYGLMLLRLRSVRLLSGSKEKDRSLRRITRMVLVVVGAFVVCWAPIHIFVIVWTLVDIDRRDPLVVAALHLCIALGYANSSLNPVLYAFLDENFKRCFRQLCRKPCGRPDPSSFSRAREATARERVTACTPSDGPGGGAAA
Assay [3] concerns the target T1, Kappa-type opioid receptor. Put plainly: Agonist activity at human kappa opioid receptor expressed in CHO cell membranes incubated for 60 mins by [35S]GTPgammaS binding assay. The format is functional. For orientation: Binding of GTPγS marks nucleotide exchange on a G protein.
Assay [4] deals with D(1A) dopamine receptor (Homo sapiens, UniProt P21728). Put plainly: Displacement of [3H]SCH-23390 from human dopamine D1 receptor expressed in LHD1 cells. The format is cell-based.
Chain of D(1A) dopamine receptor (P21728 whole entry): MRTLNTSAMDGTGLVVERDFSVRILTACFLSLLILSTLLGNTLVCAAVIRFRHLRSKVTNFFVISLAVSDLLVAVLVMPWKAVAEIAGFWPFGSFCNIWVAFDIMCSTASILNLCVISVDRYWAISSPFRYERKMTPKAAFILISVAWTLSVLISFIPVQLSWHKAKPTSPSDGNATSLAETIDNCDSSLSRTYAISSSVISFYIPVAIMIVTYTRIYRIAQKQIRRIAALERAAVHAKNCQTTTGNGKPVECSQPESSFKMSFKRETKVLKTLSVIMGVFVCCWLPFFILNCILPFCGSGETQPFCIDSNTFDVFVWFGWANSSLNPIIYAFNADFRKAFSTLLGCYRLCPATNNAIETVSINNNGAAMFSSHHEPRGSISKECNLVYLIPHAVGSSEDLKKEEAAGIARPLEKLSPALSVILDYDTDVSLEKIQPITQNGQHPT
The target of assay [5] is Mu-type opioid receptor (Homo sapiens, UniProt P35372). Put plainly: Displacement of [3H]DAMGO from human mu opioid receptor expressed in CHO cell membranes incubated for 60 mins by liquid scintillation counting.
Chain of Mu-type opioid receptor (P35372 whole entry): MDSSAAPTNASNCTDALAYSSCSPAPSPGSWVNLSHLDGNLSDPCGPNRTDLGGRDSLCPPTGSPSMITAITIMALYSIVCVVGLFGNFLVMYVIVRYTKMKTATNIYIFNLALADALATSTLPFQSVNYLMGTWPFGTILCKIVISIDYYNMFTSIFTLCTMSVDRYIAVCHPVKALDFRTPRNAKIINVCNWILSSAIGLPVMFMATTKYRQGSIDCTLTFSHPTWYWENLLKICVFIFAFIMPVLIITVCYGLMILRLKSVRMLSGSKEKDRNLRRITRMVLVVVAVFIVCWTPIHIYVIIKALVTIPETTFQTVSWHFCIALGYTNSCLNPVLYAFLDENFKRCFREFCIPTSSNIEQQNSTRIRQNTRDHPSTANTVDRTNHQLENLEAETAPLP
The target of assay [6] is D(2) dopamine receptor (Homo sapiens, UniProt P14416). Put plainly: biochemical. The format is cell-based, CHOp.
Chain of D(2) dopamine receptor (P14416 whole entry): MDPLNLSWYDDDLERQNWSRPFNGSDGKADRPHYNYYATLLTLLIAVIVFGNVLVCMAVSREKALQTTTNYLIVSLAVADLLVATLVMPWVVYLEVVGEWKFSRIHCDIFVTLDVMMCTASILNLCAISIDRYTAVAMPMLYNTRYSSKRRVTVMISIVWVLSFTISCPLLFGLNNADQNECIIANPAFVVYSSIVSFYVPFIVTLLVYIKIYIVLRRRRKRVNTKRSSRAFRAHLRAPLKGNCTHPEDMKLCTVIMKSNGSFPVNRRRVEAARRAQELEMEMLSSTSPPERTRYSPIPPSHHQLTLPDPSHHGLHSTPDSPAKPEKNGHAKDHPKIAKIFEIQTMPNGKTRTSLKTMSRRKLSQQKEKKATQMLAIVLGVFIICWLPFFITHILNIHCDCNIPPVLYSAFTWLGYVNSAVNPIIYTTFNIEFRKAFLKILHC
Assay [7] addresses D(3) dopamine receptor (Homo sapiens, UniProt P35462). Put plainly: Displacement of [3H]YM-09151-2 from human dopamine D3 receptor expressed in CHOp cells. Type of assay: cell-based.
Assay [8] concerns Mus musculus. Put plainly: Analgesic activity in CD1 mouse assessed as inhibition of acetic acid induced writhing at 2.5 mg/kg, sc dosed 30 mins before acetic acid challenge in presence of 20 mg/kg, sc KOP receptor antagonist nor-BNI. Type of assay: functional, organism-based. A general note: An intraperitoneal irritant provokes the stretching counted in writhing tests.
Assay [9] deals with Mus musculus. Put plainly: Analgesic activity in CD1 mouse assessed as inhibition of acetic acid induced writhing dosed subcutaneously 30 mins before acetic acid challenge. Type of assay: functional. The gist of the method: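 Mice received the drug subcutaneously across a range of doses, then underwent the acetic acid induced writhing test. Inhibition of writhing was scored against a control group. Data are mean SEM, n = 5−6 mice per group. ED₅₀ was taken from the dose–response curve.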

Assay [10] deals with Kappa-type opioid receptor (Cavia porcellus, UniProt P41144). Put plainly: Displacement of [3H]ethylketocyclazocine from kappa opioid receptor in guinea pig brain.
Chain of Kappa-type opioid receptor (Cavia porcellus, UniProt P41144) (P41144 whole entry): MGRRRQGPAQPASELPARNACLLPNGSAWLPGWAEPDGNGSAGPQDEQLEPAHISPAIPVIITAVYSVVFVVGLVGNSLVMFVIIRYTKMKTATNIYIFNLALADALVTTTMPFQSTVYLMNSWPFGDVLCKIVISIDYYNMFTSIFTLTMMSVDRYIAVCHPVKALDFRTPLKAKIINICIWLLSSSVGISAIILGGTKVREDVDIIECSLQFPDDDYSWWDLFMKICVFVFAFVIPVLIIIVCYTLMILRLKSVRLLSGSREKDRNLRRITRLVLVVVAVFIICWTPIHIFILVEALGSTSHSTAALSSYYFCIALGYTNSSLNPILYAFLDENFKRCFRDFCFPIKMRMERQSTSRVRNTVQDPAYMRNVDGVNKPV

Here are results for 6 molecules from ChEMBL document CHEMBL2177058 (J Med Chem, 2012).

Each structure is given as a SMILES string. Calls of active or inactive are those of the source. The rule behind the calls is not given here.

In general, Ki refers to the dissociation constant of the complex between target and ligand, obtained from inhibition or displacement. Low values mean tighter binding, high ones weaker binding. What is called EC50 is the concentration at which the effect is half-maximal. Low values mean a more potent agent, high ones a less potent agent. As usually defined, the ED50 is the dose at which the effect has come halfway, by size or by number of responders. A word on the IC50: it is the concentration needed to halve the response being measured. The low end stands for greater potency, the high end for weaker potency.

Chain of D(3) dopamine receptor (P35462 whole entry): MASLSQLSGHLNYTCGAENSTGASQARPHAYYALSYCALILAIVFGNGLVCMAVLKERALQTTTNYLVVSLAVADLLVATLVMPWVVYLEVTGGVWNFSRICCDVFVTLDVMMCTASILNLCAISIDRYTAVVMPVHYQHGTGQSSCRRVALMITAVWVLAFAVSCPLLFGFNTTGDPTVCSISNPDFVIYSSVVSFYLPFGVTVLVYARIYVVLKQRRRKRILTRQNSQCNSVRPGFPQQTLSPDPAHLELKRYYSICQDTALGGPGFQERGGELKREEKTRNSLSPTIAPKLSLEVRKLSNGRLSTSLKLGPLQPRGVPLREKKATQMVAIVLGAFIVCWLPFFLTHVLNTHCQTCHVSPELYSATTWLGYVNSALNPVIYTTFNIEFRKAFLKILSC
T1 sequence (P41145 whole entry): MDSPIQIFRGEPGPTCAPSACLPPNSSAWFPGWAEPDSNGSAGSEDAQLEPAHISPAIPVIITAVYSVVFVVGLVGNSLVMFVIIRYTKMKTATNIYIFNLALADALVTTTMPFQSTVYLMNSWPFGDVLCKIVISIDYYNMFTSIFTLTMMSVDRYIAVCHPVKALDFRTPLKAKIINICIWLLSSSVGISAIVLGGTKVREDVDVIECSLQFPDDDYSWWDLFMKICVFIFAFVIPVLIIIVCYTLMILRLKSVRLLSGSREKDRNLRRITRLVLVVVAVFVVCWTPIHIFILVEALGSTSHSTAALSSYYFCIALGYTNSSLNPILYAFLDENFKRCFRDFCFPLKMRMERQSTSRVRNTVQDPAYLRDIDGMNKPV

On to `CCCCN(CCc1ccccc1)CCc1cccc(O)c1`, for which the Ki in assay [1] is 10.9 nM; in assay [2], 2430 nM; in [4] it was more than 10000 nM; in [5] it was 412 nM; in [6] it was 1230 nM; in assay [7], 1150 nM. Further, it took 46.2 nM to reach a half-maximal effect in assay [3] (EC50).
As to `CCCCCCN(CCc1ccccc1)CCc1cccc(O)c1`, the Ki is 141 nM in assay [1]; 3570 nM in assay [2]; more than 10000 nM in [4]; 788 nM in [5]; 831 nM in [6]; 1150 nM in assay [7]. In [3], the EC50 was 647 nM.
Consider `Oc1cccc(CCN(CCc2ccccc2)CC2CC2)c1`, for which the Ki in assay [2] is more than 10000 nM; in assay [4], more than 10000 nM; in assay [6], 118 nM; in assay [7] it was 168 nM.
`CCCCCN(CCc1ccccc1)CCc1cccc(O)c1`: the Ki was 12.6 nM in assay [1]; 1320 nM in assay [2]; more than 10000 nM in assay [4]; 325 nM in assay [5]; 1420 nM in assay [6]; 1100 nM in assay [7]. In [3], this molecule gave an EC50 of 86.4 nM.
In the case of `Oc1cccc(CCN(CCc2ccccc2)CC2CCC2)c1`, the Ki is more than 10000 nM in [2], more than 10000 nM in assay [4], 450 nM in assay [6] and 282 nM in assay [7]. For the same molecule, the result in assay [8] was inactive. The Activity entry in [9] is “Dose-dependent effect”. Also, in assay [9] (CD1, sc), the ED50 worked out at 1.91 mg/kg.
`CCCN(CCc1ccccc1)CCc1cccc(O)c1` returned an IC50 in assay [10] of 57 nM. For the same molecule, the Ki in [1] is 8.13 nM; in assay [2], 3710 nM; in [4], more than 10000 nM; in [5], 594 nM; in [6] it was 64.4 nM; in [7], 21.8 nM. Further, a half-maximal effect in assay [3] (EC50) was put at 49.1 nM.
